For one compound, MIC50, MIC90 and MIC results are on record in ChEMBL document CHEMBL1255469, “In vitro activity of a new isothiazoloquinolone, ACH-702, against Mycobacterium tuberculosis and other mycobacteria” (2010).

Each structure is given as a SMILES string. Values after ≈ are worked out from the molar mass of the structure shown. A value given as a limit tells only on which side of the number the result lay.

What all share (format): functional
Test [1] concerns Mycobacterium tuberculosis. The experiment in a line: Antimicrobial activity against isoniazid and rifampin-susceptible Mycobacterium tuberculosis clinical isolates after 7 days by broth microdilution assay. As to conditions: 168 h. The essentials: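 Alamar Blue broth microdilution in 7H9GC broth (Middlebrook 7H9 base, glycerol, Casitone, 10% OADC). Drug stock 1 mg/ml in 100% DMSO, diluted in broth to a final 0.03 to 8 μg/ml. M. tuberculosis H37Rv served as the susceptible-strain control. Isoniazid and rifampin resistance was assigned beforehand by the proportion method.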
(In general: Broth dilution looks for growth in wells or tubes with falling amounts of substance.)

Test [2] has as its system Mycolicibacterium fortuitum. The experiment in a line: Antimicrobial activity against Mycobacterium fortuitum clinical isolates after 7 days by broth microdilution assay. To be noted: 168 h.
A further test concerns Mycobacterium kansasii. The experiment in a line: Antimicrobial activity against Mycobacterium kansasii after 7 days by broth microdilution assay. To be noted: 168 h. The essentials: (§1)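 Slowly growing mycobacteria were identified by phenotype and hsp65 PCR-RFLP. MIC by CLSI broth microdilution in cation-adjusted Mueller-Hinton broth with OADC supplement at a final 10%. Final drug range 0.06 to 16 μg/ml. Read after 7 days at 35°C. S. aureus ATCC 29213 was run as a quality control with each plate lot.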

Test [3] concerns Mycobacterium avium complex sp. The experiment in a line: Antimicrobial activity against Mycobacterium avium complex clinical isolates after 7 days by broth microdilution assay. As to conditions: 168 h. The essentials: as §1
A further test relates to Mycobacteroides chelonae. The experiment in a line: Antimicrobial activity against Mycobacterium chelonae clinical isolates after 7 days by broth microdilution assay. To be noted: 168 h.
The test system of test [4] is Mycobacteroides abscessus. Nature of the test: Antimicrobial activity against Mycobacterium abscessus clinical isolates after 7 days by broth microdilution assay. To be noted: 168 h.
The next test has as its system Staphylococcus aureus. The experiment in a line: Antimicrobial activity against Staphylococcus aureus ATCC 29213 after 72 hrs by broth microdilution assay. To be noted: ATCC 29213, 72 h.
The subject of another test is Mycobacterium gordonae. Nature of the test: Antimicrobial activity against Mycobacterium gordonae after 7 days by broth microdilution assay. To be noted: 168 h. In a few lines: as §1

By MIC50 is commonly meant the lowest concentration that inhibits either 50% of growth or 50% of the strains tested, depending on the study. High values mean weaker potency, low ones greater potency. By MIC90 is commonly meant an inhibitory concentration at the 90% level, which refers to growth in some studies and to a panel of isolates in others. Read a low MIC90 as greater potency. For orientation: MIC means the smallest concentration in the dilution series that meets the test's criterion for growth inhibition. A high value points to a less susceptible organism.

Consider `COc1c(N2CC[C@@H](C(C)(C)N)C2)c(F)cc2c(=O)c3c(=O)[nH]sc3n(C3CC3)c12`, for which the MIC50 in test [1] was 0.0625 µg/mL (≈ 0.145 µM); in test [2], at most 0.0625 µg/mL; in test [3] it was 0.25 µg/mL (≈ 0.578 µM). The MIC90 was 0.125 µg/mL (≈ 0.289 µM) in test [1], at most 0.0625 µg/mL in test [2] and 4 µg/mL (≈ 9.25 µM) in test [3]. The MIC in the test on Mycobacterium kansasii was 0.12 µg/mL (≈ 0.277 µM); in the test on Mycobacteroides chelonae, 8 µg/mL (≈ 18.5 µM); in test [4] it was 16 µg/mL (≈ 37 µM); with Staphylococcus aureus it was at most 0.06 µg/mL; with Mycobacterium gordonae it was 0.12 µg/mL (≈ 0.277 µM).
